Test results: ChEMBL document CHEMBL1140227, “Histone deacetylase inhibitors through click chemistry” (J Med Chem, 2008)

Assays:
Format in all cases: functional
[1] = test system: HCT-15; experiment: Growth inhibition of human HCT15 cells at 10 uM relative to control; conditions: values are per cent of control
In short: (§1)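 Single-dose preliminary screen in the NCI human cancer cell line panel, run by the NIH. Percent inhibition of cell line growth was calculated by comparison with untreated samples.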

[2] = Growth inhibition of human Hs 578T cells at 10 uM relative to control; conditions: values are per cent of control; in short: as §1
[3] = test system: MCF7; experiment: Growth inhibition of human MCF7 cells at 10 uM relative to control; conditions: values are per cent of control; in short: as §1
[4] = test system: KM12; experiment: Growth inhibition of human KM12 cells at 10 uM relative to control; conditions: values are per cent of control; in short: as §1
[5] = test system: EKVX; experiment: Growth inhibition of human EKVX cells at 10 uM relative to control; conditions: values are per cent of control; in short: as §1
[6] = test system: SK-MEL-5; experiment: Growth inhibition of human SK-MEL-5 cells at 10 uM relative to control; conditions: values are per cent of control; in short: as §1
[7] = test system: NCI-H226; experiment: Growth inhibition of human NCI-H226 cells at 10 uM relative to control; conditions: values are per cent of control; in short: as §1
[8] = test system: BT-549; experiment: Growth inhibition of human BT549 cells at 10 uM relative to control; conditions: values are per cent of control; in short: as §1
[9] = test system: SNB-19; experiment: Growth inhibition of human SNB19 cells at 10 uM relative to control; conditions: values are per cent of control; in short: as §1
[10] = Growth inhibition of human RPMI8266 cells at 10 uM relative to control; conditions: values are per cent of control; in short: as §1
[11] = test system: MDA-MB-468; experiment: Growth inhibition of human MDA-MB-468 cells at 10 uM relative to control; conditions: values are per cent of control; in short: as §1
[12] = test system: MDA-MB-231; experiment: Growth inhibition of human MDA-MB-231 cells at 10 uM relative to control; conditions: values are per cent of control; in short: as §1
[13] = test system: OVCAR-5; experiment: Growth inhibition of human OVCAR5 cells at 10 uM relative to control; conditions: values are per cent of control; in short: as §1
[14] = test system: SK-OV-3; experiment: Growth inhibition of human SKOV3 cells at 10 uM relative to control; conditions: values are per cent of control; in short: as §1
[15] = test system: NCI-H322M; experiment: Growth inhibition of human NCI-H322M cells at 10 uM relative to control; conditions: values are per cent of control; in short: as §1
[16] = test system: IGROV-1; experiment: Growth inhibition of human IGROV1 cells at 10 uM relative to control; conditions: values are per cent of control; in short: as §1
[17] = test system: CCRF-CEM; experiment: Growth inhibition of human CCRF-CEM cells at 10 uM relative to control; conditions: values are per cent of control; in short: as §1
[18] = test system: HT-29; experiment: Growth inhibition of human HT-29 cells at 10 uM relative to control; conditions: values are per cent of control; in short: as §1
[19] = test system: OVCAR-3; experiment: Growth inhibition of human OVCAR-3 cells at 10 uM relative to control; conditions: values are per cent of control; in short: as §1
[20] = test system: M14; experiment: Growth inhibition of human M14 cells at 10 uM relative to control; conditions: values are per cent of control; in short: as §1
[21] = test system: SK-MEL-2; experiment: Growth inhibition of human SK-MEL-2 cells at 10 uM relative to control; conditions: values are per cent of control; in short: as §1
[22] = test system: UO-31; experiment: Growth inhibition of human UO31 cells at 10 uM relative to control; conditions: values are per cent of control
In short: (§2)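 Single-dose NCI human tumour cell line screen, run by the NIH. Percent inhibition of cell line growth was calculated by comparison with untreated samples.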

[23] = test system: NCI-H23; experiment: Growth inhibition of human NCI-H23 cells at 10 uM relative to control; conditions: values are per cent of control; in short: as §1
[24] = test system: A549; experiment: Growth inhibition of human A549 cells at 10 uM relative to control; conditions: values are per cent of control; in short: as §1
[25] = test system: HL-60(TB); experiment: Growth inhibition of human HL-60(TB) cells at 10 uM relative to control; conditions: read-out: INH
In short: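 Single-dose cell line screen run by the NCI (NIH) in its human cancer cell line panel, which includes the leukemia line HL-60(TB). Percent growth inhibition was calculated by comparison with untreated samples.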

[26] = test system: COLO 205; experiment: Growth inhibition of human COLO205 cells at 10 uM relative to control; conditions: values are per cent of control; in short: as §1
[27] = test system: SK-MEL-28; experiment: Growth inhibition of human SK-MEL-28 cells at 10 uM relative to control; conditions: values are per cent of control; in short: as §1
[28] = test system: HCC 2998; experiment: Growth inhibition of human HCC2998 cells at 10 uM relative to control; conditions: values are per cent of control; in short: as §1
[29] = test system: CAKI-1; experiment: Growth inhibition of human Caki1 cells at 10 uM relative to control; conditions: values are per cent of control; in short: as §1
[30] = test system: SF-539; experiment: Growth inhibition of human SF539 cells at 10 uM relative to control; conditions: values are per cent of control; in short: as §1
[31] = test system: SW-620; experiment: Growth inhibition of human SW620 cells at 10 uM relative to control; conditions: values are per cent of control; in short: as §2
[32] = test system: MDA-MB-435; experiment: Growth inhibition of human MDA-MB-435 cells at 10 uM relative to control; conditions: values are per cent of control; in short: as §1
[33] = test system: HOP-62; experiment: Growth inhibition of human HOP62 cells at 10 uM relative to control; conditions: values are per cent of control; in short: as §1
[34] = test system: A498; experiment: Growth inhibition of human A498 cells at 10 uM relative to control; conditions: values are per cent of control; in short: as §1
[35] = test system: DU-145; experiment: Growth inhibition of human DU145 cells at 10 uM relative to control; conditions: values are per cent of control; in short: as §1
[36] = test system: OVCAR-8; experiment: Growth inhibition of human OVCAR8 cells at 10 uM relative to control; conditions: values are per cent of control; in short: as §1
[37] = test system: 786-0; experiment: Growth inhibition of human 786-0 cells at 10 uM relative to control; conditions: values are per cent of control; in short: as §1
[38] = test system: UACC-257; experiment: Growth inhibition of human UACC257 cells at 10 uM relative to control; conditions: values are per cent of control; in short: as §2
[39] = test system: TK-10; experiment: Growth inhibition of human TK10 cells at 10 uM relative to control; conditions: values are per cent of control; in short: as §2
[40] = test system: UACC-62; experiment: Growth inhibition of human UACC62 cells at 10 uM relative to control; conditions: values are per cent of control; in short: as §2
[41] = test system: LOX IMVI; experiment: Growth inhibition of human LOXIMVI cells at 10 uM relative to control; conditions: values are per cent of control; in short: as §1
[42] = test system: SF-268; experiment: Growth inhibition of human SF268 cells at 10 uM relative to control; conditions: values are per cent of control; in short: as §1
[43] = test system: ACHN; experiment: Growth inhibition of human ACHN cells at 10 uM relative to control; conditions: values are per cent of control; in short: as §1
[44] = test system: T47D; experiment: Growth inhibition of human T47D cells at 10 uM relative to control; conditions: values are per cent of control; in short: as §2
[45] = test system: Malme-3M; experiment: Growth inhibition of human MALME-3M cells at 10 uM relative to control; conditions: values are per cent of control; in short: as §1
[46] = test system: SNB-75; experiment: Growth inhibition of human SNB75 cells at 10 uM relative to control; conditions: values are per cent of control; in short: as §2
[47] = test system: NCI-H522; experiment: Growth inhibition of human NCI-H522 cells at 10 uM relative to control; conditions: values are per cent of control; in short: as §1
[48] = cells; conditions: Homo sapiens, Cancer cell lines
[49] = test system: SN12C; experiment: Growth inhibition of human SN12C cells at 10 uM relative to control; conditions: values are per cent of control; in short: as §1
[50] = test system: MOLT-4; experiment: Growth inhibition of human MOLT4 cells at 10 uM relative to control; conditions: values are per cent of control; in short: as §1
[51] = test system: U-251; experiment: Growth inhibition of human U251 cells at 10 uM relative to control; conditions: values are per cent of control; in short: as §2
[52] = test system: SF-295; experiment: Growth inhibition of human SF295 cells at 10 uM relative to control; conditions: values are per cent of control; in short: as §1
[53] = test system: OVCAR-4; experiment: Growth inhibition of human OVCAR4 cells at 10 uM relative to control; conditions: values are per cent of control; in short: as §1
[54] = test system: HCT-116; experiment: Growth inhibition of human HCT116 cells at 10 uM relative to control; conditions: values are per cent of control; in short: as §1
[55] = test system: NCI-H460; experiment: Growth inhibition of human NCI-H460 cells at 10 uM relative to control; conditions: values are per cent of control; in short: as §1
[56] = test system: NCI/ADR-RES; experiment: Growth inhibition of human NCI/ADR-RES cells at 10 uM relative to control; conditions: values are per cent of control; in short: as §1
[57] = test system: K562; experiment: Growth inhibition of human K562 cells at 10 uM relative to control; conditions: values are per cent of control; in short: as §1
[58] = test system: PC-3; experiment: Growth inhibition of human PC3 cells at 10 uM relative to control; conditions: values are per cent of control; in short: as §1

O=C(NO)c1cn(C/C=C/c2ccccc2)nn1
growth, % of control at 10 µM [1]: 98.8%
growth, % of control at 10 µM [2]: 95.5%
growth, % of control at 10 µM [3]: 122%
growth, % of control at 10 µM [4]: 104%
growth, % of control at 10 µM [5]: 89.9%
growth, % of control at 10 µM [6]: 148%
growth, % of control at 10 µM [7]: 91.1%
growth, % of control at 10 µM [8]: 107%
growth, % of control at 10 µM [9]: 94.9%
growth, % of control at 10 µM [10]: 94.5%
growth, % of control at 10 µM [11]: 105%
growth, % of control at 10 µM [12]: 96.1%
growth, % of control at 10 µM [13]: 104%
growth, % of control at 10 µM [14]: 107%
growth, % of control at 10 µM [15]: 109%
growth, % of control at 10 µM [16]: 89.4%
growth, % of control at 10 µM [17]: 61%
growth, % of control at 10 µM [18]: 104%
growth, % of control at 10 µM [19]: 97.1%
growth, % of control at 10 µM [20]: 106%
growth, % of control at 10 µM [21]: 95.7%
growth, % of control at 10 µM [22]: 72.7%
growth, % of control at 10 µM [23]: 104%
growth, % of control at 10 µM [24]: 107%
growth, % of control at 10 µM [25]: 94.5%
growth, % of control at 10 µM [26]: 133%
growth, % of control at 10 µM [27]: 104%
growth, % of control at 10 µM [28]: 105%
growth, % of control at 10 µM [29]: 95%
growth, % of control at 10 µM [30]: 135%
growth, % of control at 10 µM [31]: 98.4%
growth, % of control at 10 µM [32]: 103%
growth, % of control at 10 µM [33]: 92.4%
growth, % of control at 10 µM [34]: 95.2%
growth, % of control at 10 µM [35]: 167%
growth, % of control at 10 µM [36]: 106%
growth, % of control at 10 µM [37]: 132%
growth, % of control at 10 µM [38]: 125%
growth, % of control at 10 µM [39]: 130%
growth, % of control at 10 µM [40]: 102%
growth, % of control at 10 µM [41]: 90.2%
growth, % of control at 10 µM [42]: 92.8%
growth, % of control at 10 µM [43]: 101%
growth, % of control at 10 µM [44]: 97.8%
growth, % of control at 10 µM [45]: 110%
growth, % of control at 10 µM [46]: 79.8%
growth, % of control at 10 µM [47]: 92.5%
inhibition at 10 µM [48]: > 95%
growth, % of control at 10 µM [49]: 95.3%
growth, % of control at 10 µM [50]: 79.6%
growth, % of control at 10 µM [51]: 90.1%
growth, % of control at 10 µM [52]: 108%
growth, % of control at 10 µM [53]: 94.3%
growth, % of control at 10 µM [54]: 100%
growth, % of control at 10 µM [55]: 131%
growth, % of control at 10 µM [56]: 107%
growth, % of control at 10 µM [57]: 119%
growth, % of control at 10 µM [58]: 77.6%
